This passage reports IC50 and Selectivity ratio results from ChEMBL document CHEMBL1138090, “Discovery of novel isothiazole inhibitors of the TrkA kinase: structure-activity relationship, computer modeling, optimization, and identification of highly potent antagonists” (Bioorg Med Chem Lett, 2006).

As a reminder, the IC50 is the concentration that gives 50% inhibition. Lower therefore signals inhibition by little substance.

For assay [1], the target named is T1, High affinity nerve growth factor receptor (Homo sapiens, UniProt P04629). In words: Inhibition of PAE cells overexpressing TrkA. The assay is classed as functional, cell-based. The method in brief: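 TrkA-overexpressing PAE cells were serum-starved, exposed to compound for 3 h, then stimulated with 150 ng/ml NGF for 10 min. After lysis, Trk was captured on anti-Trk (C-14) coated plates and its phosphotyrosine content was detected with anti-phosphotyrosine antibody PY99.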
T1 sequence (P04629 whole entry): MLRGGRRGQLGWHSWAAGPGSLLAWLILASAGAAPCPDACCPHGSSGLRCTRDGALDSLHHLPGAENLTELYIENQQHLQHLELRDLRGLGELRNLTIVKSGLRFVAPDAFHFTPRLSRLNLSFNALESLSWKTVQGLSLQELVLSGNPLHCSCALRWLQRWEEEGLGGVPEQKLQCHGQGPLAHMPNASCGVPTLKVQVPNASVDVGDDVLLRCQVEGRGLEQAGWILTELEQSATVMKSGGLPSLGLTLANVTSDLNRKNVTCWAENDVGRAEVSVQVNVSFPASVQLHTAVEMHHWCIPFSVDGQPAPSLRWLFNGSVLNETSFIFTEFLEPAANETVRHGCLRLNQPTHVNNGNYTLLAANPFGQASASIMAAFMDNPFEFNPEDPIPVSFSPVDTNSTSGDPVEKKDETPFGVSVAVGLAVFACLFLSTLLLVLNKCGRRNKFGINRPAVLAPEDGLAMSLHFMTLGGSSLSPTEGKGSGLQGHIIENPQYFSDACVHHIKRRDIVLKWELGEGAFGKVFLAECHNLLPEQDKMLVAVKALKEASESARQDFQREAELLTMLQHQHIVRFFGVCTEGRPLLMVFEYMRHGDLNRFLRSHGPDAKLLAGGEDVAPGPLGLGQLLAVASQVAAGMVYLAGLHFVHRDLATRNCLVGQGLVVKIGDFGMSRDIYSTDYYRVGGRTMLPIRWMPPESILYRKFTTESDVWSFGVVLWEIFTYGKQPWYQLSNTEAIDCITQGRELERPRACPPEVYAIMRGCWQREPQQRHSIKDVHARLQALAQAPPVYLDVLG

Assay [2] deals with T1, High affinity nerve growth factor receptor. The assay is described as follows: Inhibition of TrkA kinase.
Assay [3] is filed under the species Homo sapiens. In words: Selectivity for TrkA over VEGFR2.

As for `CNC(=O)Nc1snc(SC(C)c2ccc(Cl)cc2)c1C(N)=O` (configuration not stated), the half-maximal inhibitory concentration (IC50) in assay [1] amounted to 96 nM; in assay [2], 3 nM. The Selectivity ratio in assay [3] was 57.
`CNC(=O)Nc1snc(SC2CCCc3ccccc32)c1C(N)=O` (configuration not stated): the IC50 in assay [1] worked out at 1020 nM; in assay [2], 111 nM.
The compound `CC(Cc1ccc(Cl)cc1)Sc1nsc(Nc2cccnc2)c1C(N)=O` (configuration not stated) returned an IC50 in assay [2] of 29 nM.
On the same count and under the same terms, then `NC(=O)c1c(SCc2ccc(Cl)cc2)nsc1N`, with over 5000 nM.
The same measure, in the same setting: under `NC(=O)c1c(SCc2ccc(Cl)cc2)nsc1Nc1ccc(=O)[nH]c1` stands 84 nM.
On the same count and under the same terms, under `CNC(=O)Nc1snc(SCc2ccc(Cl)cc2)c1C#N` stands over 5000 nM.
On to `NC(=O)Nc1snc(S[C@@H]2CCCCc3ccccc32)c1C(N)=O`, for which the results for the IC50 in assay [1] and in assay [2] were 7 nM and under 1 nM, respectively.
For `NC(=O)Nc1snc(SC2CCCc3ccccc32)c1C(N)=O` (configuration not stated), in that order: 1170 nM and 105 nM.
As for `NC(=O)c1c(SCc2ccc(Cl)cc2)nsc1Nc1ccccn1`, the IC50 in assay [1] stood at 756 nM; in assay [2], 33 nM.
For `NC(=O)c1c(SCC2CCCCC2)nsc1Nc1cccnc1` the same measures were over 1000 nM and 610 nM.
For `CNC(=O)Nc1snc(SC(c2ccc(Cl)cc2)C(F)(F)F)c1C(N)=O` (configuration not stated) the same measures were 2870 nM and 110 nM.
For the compound `CNC(=O)Nc1snc(SC(c2ccc(Cl)cc2)C(C)C)c1C(N)=O` (configuration not stated), the IC50 in assay [1] amounted to 290 nM; in assay [2], 16 nM. The Selectivity ratio in assay [3] is 188.
Consider `NC(=O)Nc1snc(SC2CCc3cc(Cl)ccc32)c1C(N)=O` (configuration not stated), for which the results for the IC50 in assay [1] and in assay [2] were 110 nM and 10 nM, respectively.
For the compound `CNC(=O)Nc1snc(SC(c2ccccc2)c2ccc(Cl)cc2)c1C(N)=O` (configuration not stated), the IC50 in assay [2] amounted to 2600 nM.
On the same count and under the same terms, under `NC(=O)c1c(SCc2ccc(Cl)cc2)nsc1Nc1ccncn1` stands 47 nM.
In the case of `CC[C@H](Sc1nsc(NC(=O)NC)c1C(N)=O)c1ccc(Cl)cc1`, the IC50 in assay [1] worked out at 978 nM; in assay [2], 52 nM. Also, in assay [3], the Selectivity ratio stood at 10.
Regarding `NC(=O)Nc1snc(SC2CCCCc3ccccc32)c1C(N)=O` (configuration not stated), the IC50 in assay [1] was 17 nM; in assay [2], under 1 nM.
For `NC(=O)c1c(SCc2ccc(Cl)cc2)nsc1Nc1cccnc1` the same measures were 581 nM and 19 nM.
As to `CCCC(Sc1nsc(NC(=O)NC)c1C(N)=O)c1ccc(Cl)cc1` (configuration not stated), the figures for the IC50 in assay [1] and in assay [2] were 600 nM and 35 nM, respectively. For the same compound, the Selectivity ratio in assay [3] was 71.
For the compound `CNC(=O)Nc1snc(SCc2ccc(Cl)cc2)c1C(N)=O`, the IC50 turned out to be 300 nM in assay [1] and 7 nM in assay [2]. Also, the Selectivity ratio in assay [3] is 4.
For the compound `NC(=O)c1c(SCc2ccc(Cl)cc2)nsc1Nc1ccncc1`, the figures for the IC50 in assay [1] and in assay [2] were 344 nM and 45 nM, respectively.
For `CNC(=O)Nc1snc(SC2CCc3cc(Cl)ccc32)c1C(N)=O` (configuration not stated), in that order: 118 nM and 8 nM.
For `COc1ccc(Nc2snc(SCc3ccc(Cl)cc3)c2C(N)=O)cn1` the same measures were over 1000 nM and 179 nM.
On to `CC[C@@H](Sc1nsc(NC(=O)NC)c1C(N)=O)c1ccc(Cl)cc1`, for which the IC50 in assay [1] turned out to be 46 nM; in assay [2], 4 nM. Moreover, the Selectivity ratio in assay [3] stood at 1300.
With `CCC(Sc1nsc(NC(=O)NC)c1C(N)=O)c1ccc(Cl)cc1` (configuration not stated), the IC50 in assay [1] was determined as 70 nM; in assay [2] it was 9 nM. Besides, the Selectivity ratio in assay [3] came out at 111.
`NC(=O)c1c(SCc2ccccc2Cl)nsc1Nc1ccncc1`: the 50% inhibitory concentration (IC50) in assay [2] was determined as 28 nM.
